From ChEMBL document CHEMBL4706614, “Design, synthesis and biological evaluation of novel naphthoquinone-4-aminobenzensulfonamide/carboxamide derivatives as proteasome inhibitors” (Eur J Med Chem, 2021) come the findings set out here.

Test [1] deals with MCF7. The experiment in a line: Antiproliferative activity against human MCF7 cells assessed as cell viability after 48 hrs MTT assay. It counts as functional, cell-based. To be noted: MCF7, 48 h. The procedure, abridged:
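MTT:medium (1:9) added 4 h at 37°C, formazan dissolved in DMSO, absorbance 570 nm. DMSO solvent control; triplicate; IC50 = concentration inhibiting 50% of viability.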
(In general: Formazan colour is commonly taken as a measure of viable cells.)

In test [2] the target is T1, Proteasome Macropain subunit MB1 (Homo sapiens) (UniProt P28074).
T1 sequence (whole entry): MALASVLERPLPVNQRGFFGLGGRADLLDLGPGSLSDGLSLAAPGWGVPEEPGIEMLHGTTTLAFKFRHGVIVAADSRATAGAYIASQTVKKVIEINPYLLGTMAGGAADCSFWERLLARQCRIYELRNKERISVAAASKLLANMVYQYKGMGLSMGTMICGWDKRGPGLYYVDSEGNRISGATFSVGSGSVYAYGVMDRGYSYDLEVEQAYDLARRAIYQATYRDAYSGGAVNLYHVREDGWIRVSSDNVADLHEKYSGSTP
The experiment in a line: Inhibition of chymotrypsin-like activity 20S proteasome beta subunit 5 of human MCF7 cells using fluorogenic substrate Suc-LLVY-AMC at 10 uM after 1 hr by fluorescence analysis relative to control. It counts as cell-based. A digest of the protocol: (§1)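 Screen at 10 µM: MCF-7 lysates (sucrose/HEPES/MgCl2/EDTA buffer, 1 mM DTT) preincubated 10 min in 225 mM Tris pH 7.8, 7.5 mM MgOAc, 7.5 mM MgCl2, 45 mM KCl, 1 mM DTT; compound 1 h at 37 °C, then substrate 1 h at 37 °C; AMC release ex 360/em 460 nm versus DMSO; MG-132 positive control.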

For test [3], the target named is T2, Proteasome component C5 (Homo sapiens) (UniProt P20618).
T2 sequence (whole entry): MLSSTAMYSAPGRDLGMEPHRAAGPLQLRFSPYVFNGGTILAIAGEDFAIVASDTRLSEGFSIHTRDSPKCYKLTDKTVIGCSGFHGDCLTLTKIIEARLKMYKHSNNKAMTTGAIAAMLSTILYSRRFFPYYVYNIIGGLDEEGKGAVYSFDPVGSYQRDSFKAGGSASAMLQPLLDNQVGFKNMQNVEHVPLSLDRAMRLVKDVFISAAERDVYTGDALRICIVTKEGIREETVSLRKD
As to the kind of experiment: Inhibition of caspase-like activity 20S proteasome beta subunit 1 of human MCF7 cells using fluorogenic substrate Z-LLE-AMC at 10 uM after 1 hr by fluorescence analysis relative to control. The test is classed as cell-based. The procedure, abridged: as §1

Test [4] deals with Proteasome Macropain subunit (Homo sapiens) (UniProt P49721). The experiment in a line: Inhibition of trypsin-like activity 20S proteasome beta subunit 2 of human MCF7 cells using fluorogenic substrate Boc-LRR-AMC at 10 uM after 1 hr by fluorescence analysis relative to control. The test is classed as cell-based. A digest of the protocol: as §1
Proteasome Macropain subunit (Homo sapiens), sequence (P49721 whole entry): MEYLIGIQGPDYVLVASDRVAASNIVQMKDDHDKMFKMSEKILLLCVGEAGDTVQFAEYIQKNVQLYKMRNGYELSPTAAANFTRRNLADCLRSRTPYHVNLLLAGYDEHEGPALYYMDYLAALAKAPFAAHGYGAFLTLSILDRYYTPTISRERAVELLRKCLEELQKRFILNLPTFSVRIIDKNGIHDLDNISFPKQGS
Test [5] deals with T3, Proteasome Macropain subunit MB1 (Homo sapiens, UniProt P28074).
T3 sequence (P28074 whole entry): T1 sequence (whole entry)
As to the kind of experiment: Inhibition of chymotrypsin-like activity 20S proteasome beta subunit 5 of human MCF7 cells using fluorogenic substrate Suc-LLVY-AMC after 1 hr by fluorescence analysis. It counts as cell-based. The procedure, abridged:
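For IC50, intact MCF-7 cells treated 12 h with compounds, then lysed (sucrose/HEPES/MgCl2/EDTA, 1 mM DTT); extracts in Tris pH 7.8/MgOAc/MgCl2/KCl/DTT mix with substrate 1 h at 37 °C; AMC fluorescence ex 360/em 460 nm, normalized to BCA total protein; DMSO solvent and MG-132 positive controls.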

Test [6] deals with MCF7. As to the kind of experiment: Effect on 20S proteasome beta subunit 5 expression in human MCF7 cells at IC50 after 12 hrs by Western blot analysis. It counts as functional, cell-based. (In western blotting, separated proteins are transferred to a membrane and probed.)
Test [7] relates to MCF7. As to the kind of experiment: Increase in K48-linked polyubiquitinated protein expression in human MCF7 cells at IC50 after 12 hrs by Western blot analysis. It counts as functional, cell-based.

Calls of active or inactive are those of the source. No cut-off for these calls is given here.

As a reminder, the IC50 is the concentration at which inhibition is half-maximal. In general, inhibition refers to the share of the control response that was lost under treatment. Low readings indicate a weak effect, high ones a strong effect.

For `O=C(Nc1ccc([N+](=O)[O-])cc1)c1ccc(NC2=C(Cl)C(=O)c3ccccc3C2=O)cc1`, the IC50 with MCF7 [1] worked out at 16.1 µM; in test [5], 33.1 µM. The results for the inhibition in test [2], in test [3] and in test [4] were 35.3%, 22.8% and 30.5%, respectively.
For the molecule `O=C1C(Cl)=C(Nc2ccc(S(=O)(=O)Nc3ccc(Cl)cn3)cc2)C(=O)c2ccccc21`, the values for the IC50 (in the test with MCF7 [1]; in test [5]) were 4.43 µM and 9.9 µM, respectively. In addition, the inhibition in test [2] amounted to 42.3%; in test [3], 28.9%; in test [4] it was 35%. In the test with MCF7 [6], the outcome was inactive. For the same molecule, the outcome with MCF7 [7] was Active.
Turning to `O=C1C(Cl)=C(Nc2ccc(S(=O)(=O)Nc3ccccn3)cc2)C(=O)c2ccccc21`, the IC50 with MCF7 [1] stood at 1.96 µM; in test [5], 12.5 µM. Moreover, the inhibition in test [2] stood at 36.8%; in test [3], 18.8%; in test [4] it was 29.6%. The outcome in the test on MCF7 [6] was inactive. Also, in the test with MCF7 [7], the result was Active.
